Reference: ChEMBL document CHEMBL1275435, “A naturally occurring proline-to-alanine amino acid change in Fks1p in Candida parapsilosis, Candida orthopsilosis, and Candida metapsilosis accounts for reduced echinocandin susceptibility” (Antimicrob Agents Chemother, 2008)
Converted amounts (≈) assume the structure as drawn. *1 amine or outer side, *2 acyl side, *3 side chain or, on linkers, in order; H or OH if unused. Where a SMILES comes first, the peptide text is derived from it. Bridges are numbered along the chain shown (N, C = ends). [ ]: non-standard residue; d: D form. The star is where a group is joined. hTyr(3S-OH,4S-OH,3'-OSO3H) = N[C@H](C(=O)O)[C@H](O)[C@@H](O)c1ccc(O)c(OS(=O)(=O)O)c1; Orn(4R-OH,5R-OH) = O=C([C@H](C[C@@H](O)[C@@H](O)N[*:3])N[*:1])[*:2]; Pro(3S-OH,4S-Me) = C[C@H]1CN[C@H](C(=O)O)[C@H]1O; X1 = CCCCCOc1ccc(-c2cc(-c3ccc(C(=O)*)cc3)no2)cc1; Gln(3R-OH) = NC(=O)C[C@@H](O)[C@H](N)C(=O)O; Hyp = O=C(O)[C@@H]1C[C@@H](O)CN1

Assays:
[1] = tested on: Candida albicans; experiment: Antifungal activity against Candida albicans M122 by CLSI method; assay type: functional
[2] = tested on: Candida parapsilosis; experiment: Antifungal activity against Candida parapsilosis H4 by CLSI method; assay type: functional; details: Lodderomyces parapsilosis
[3] = Inhibition of Candida parapsilosis H4 glucan synthase assessed as [3H]UDPG incorporation
In short: (§1)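 Cells were grown with vigorous shaking at 30°C to early stationary phase in YPD. Membrane GS was partially purified by product entrapment, using 10-fold more cells for low-activity strains. The polymerization assay was started by adding GS, with drug serially diluted from 0.01 to 10,000 ng/ml. Reactions ran 60 min at 25°C and were stopped on ice. IC50 came from sigmoidal variable-slope fits, as arithmetic means ± SD of three repetitions on three days.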

[4] = Inhibition of Candida metapsilosis 960161 glucan synthase assessed as [3H]UDPG incorporation; in short: as §1
[5] = Inhibition of Candida parapsilosis H5 glucan synthase assessed as [3H]UDPG incorporation; in short: as §1
[6] = tested on: Candida parapsilosis; experiment: Antifungal activity against Candida parapsilosis H5 by CLSI method; assay type: functional; details: Lodderomyces parapsilosis
[7] = tested on: Saccharomyces cerevisiae; experiment: Antifungal activity against Saccharomyces cerevisiae BY4742-FKS1P649A mutant by CLSI method; assay type: functional
In short: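 Broth microdilution following CLSI M27-A2, run in YPD broth (1% yeast extract, 2% Bacto peptone, 2% dextrose). MICs are geometric means of at least three repetitions on three separate days.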

[8] = Inhibition of Saccharomyces cerevisiae BY4742 glucan synthase assessed as [3H]UDPG incorporation; in short: as §1
[9] = tested on: Candida metapsilosis; experiment: Antifungal activity against Candida metapsilosis am-2006-0113 by CLSI method; assay type: functional; details: Lodderomyces metapsilosis
[10] = Inhibition of Candida metapsilosis am-2006-0113 glucan synthase assessed as [3H]UDPG incorporation; in short: as §1
[11] = Inhibition of Candida orthopsilosis H10 glucan synthase assessed as [3H]UDPG incorporation; in short: as §1
[12] = tested on: Candida albicans; experiment: Antifungal activity against Candida albicans ATCC 90028 by CLSI method; assay type: functional
[13] = Inhibition of Candida albicans ATCC 36082 glucan synthase assessed as [3H]UDPG incorporation; in short: as §1
[14] = tested on: Candida metapsilosis; experiment: Antifungal activity against Candida metapsilosis 960161 by CLSI method; assay type: functional; details: Lodderomyces metapsilosis
[15] = Inhibition of Candida albicans Sc5314 glucan synthase assessed as [3H]UDPG incorporation; in short: as §1
[16] = tested on: Nakaseomyces glabratus; experiment: Antifungal activity against Candida glabrata T51916 by CLSI method; assay type: functional
[17] = tested on: Candida orthopsilosis; experiment: Antifungal activity against Candida orthopsilosis H10 by CLSI method; assay type: functional; details: Lodderomyces orthopsilosis
[18] = Inhibition of Candida glabrata ATCC 90030 glucan synthase assessed as [3H]UDPG incorporation; design: species or system Nakaseomyces glabratus; in short: as §1
[19] = Inhibition of Saccharomyces cerevisiae BY4742-FKS1P649A mutant glucan synthase assessed as [3H]UDPG incorporation; in short: as §1
[20] = Inhibition of Candida parapsilosis ATCC 22019 glucan synthase by assessed as [3H]UDPG incorporation; in short: as §1
[21] = tested on: Nakaseomyces glabratus; experiment: Antifungal activity against Candida glabrata ATCC 90030 by CLSI method; assay type: functional
[22] = tested on: Saccharomyces cerevisiae; experiment: Antifungal activity against FKS1 deficient Saccharomyces cerevisiae BY4742 by CLSI method; assay type: functional
[23] = Inhibition of Candida orthopsilosis 981224 glucan synthase assessed as [3H]UDPG incorporation; in short: as §1
[24] = tested on: Candida albicans; experiment: Antifungal activity against Candida albicans Sc5314 by CLSI method; assay type: functional
[25] = tested on: Candida albicans; experiment: Antifungal activity against Candida albicans ATCC 36082 by CLSI method; assay type: functional
[26] = tested on: Candida orthopsilosis; experiment: Antifungal activity against Candida orthopsilosis 981224 by CLSI method; assay type: functional; details: Lodderomyces orthopsilosis
[27] = tested on: Saccharomyces cerevisiae; experiment: Antifungal activity against Saccharomyces cerevisiae BY4742 by CLSI method; assay type: functional
[28] = tested on: Candida parapsilosis; experiment: Antifungal activity against Candida parapsilosis ATCC 22019 by CLSI method; assay type: functional; details: Lodderomyces parapsilosis
[29] = Inhibition of Candida glabrata T51916 glucan synthase assessed as [3H]UDPG incorporation; design: species or system Nakaseomyces glabratus; in short: as §1
[30] = Inhibition of Candida albicans ATCC 90028 glucan synthase assessed as [3H]UDPG incorporation; in short: as §1
[31] = Inhibition of Candida albicans M122 glucan synthase assessed as [3H]UDPG incorporation; in short: as §1

SMILES: CCCCCOc1ccc(-c2cc(-c3ccc(C(=O)N[C@H]4C[C@@H](O)[C@@H](O)NC(=O)[C@@H]5[C@@H](O)[C@@H](C)CN5C(=O)[C@H]([C@H](O)CC(N)=O)NC(=O)[C@H]([C@H](O)[C@@H](O)c5ccc(O)c(OS(=O)(=O)O)c5)NC(=O)[C@@H]5C[C@@H](O)CN5C(=O)[C@H]([C@@H](C)O)NC4=O)cc3)no2)cc1 [MICAFUNGIN] (X1-[Orn(4R-OH,5R-OH)]T[Hyp][hTyr(3S-OH,4S-OH,3'-OSO3H)][Gln(3R-OH)][Pro(3S-OH,4S-Me)]; lactam 1-C)
- MIC [1]: 0.25 µg/mL (≈ 0.197 µM)
- MIC [2]: 1.12 µg/mL (≈ 0.882 µM)
- IC50 [3]: 0.34083 µg/mL (≈ 0.268 µM)
- Ki [3]: 0.486 µg/mL (≈ 0.383 µM)
- IC50 [4]: 0.11373 µg/mL (≈ 0.0895 µM)
- Ki [4]: 0.3825 µg/mL (≈ 0.301 µM)
- IC50 [5]: 0.49363 µg/mL (≈ 0.389 µM)
- Ki [5]: 0.261 µg/mL (≈ 0.205 µM)
- MIC [6]: 1.26 µg/mL (≈ 0.992 µM)
- MIC [7]: 0.5 µg/mL (≈ 0.394 µM)
- IC50 [8]: 0.15945 µg/mL (≈ 0.126 µM)
- Ki [8]: 0.17901 µg/mL (≈ 0.141 µM)
- MIC [9]: 1.59 µg/mL (≈ 1.25 µM)
- IC50 [10]: 0.07032 µg/mL (≈ 0.0554 µM)
- Ki [10]: 0.266 µg/mL (≈ 0.209 µM)
- IC50 [11]: 0.1527 µg/mL (≈ 0.12 µM)
- Ki [11]: 0.1775 µg/mL (≈ 0.14 µM)
- MIC [12]: 0.03 µg/mL (≈ 0.0236 µM)
- IC50 [13]: 0.01888 µg/mL (≈ 0.0149 µM)
- Ki [13]: 0.0155 µg/mL (≈ 0.0122 µM)
- MIC [14]: 1.59 µg/mL (≈ 1.25 µM)
- IC50 [15]: 0.05825 µg/mL (≈ 0.0459 µM)
- Ki [15]: 0.0275 µg/mL (≈ 0.0216 µM)
- MIC [16]: 0.4 µg/mL (≈ 0.315 µM)
- MIC [17]: 0.63 µg/mL (≈ 0.496 µM)
- IC50 [18]: 0.00068 µg/mL (≈ 0.000535 µM)
- IC50 [19]: 5.199 µg/mL (≈ 4.09 µM)
- Ki [19]: 5.7065 µg/mL (≈ 4.49 µM)
- IC50 [20]: 0.24527 µg/mL (≈ 0.193 µM)
- Ki [20]: 0.476 µg/mL (≈ 0.375 µM)
- MIC [21]: 0.06 µg/mL (≈ 0.0472 µM)
- MIC [22]: 0.015 µg/mL (≈ 0.0118 µM)
- IC50 [23]: 0.07752 µg/mL (≈ 0.061 µM)
- Ki [23]: 0.248 µg/mL (≈ 0.195 µM)
- MIC [24]: 0.05 µg/mL (≈ 0.0394 µM)
- MIC [25]: 0.02 µg/mL (≈ 0.0157 µM)
- MIC [26]: 1.26 µg/mL (≈ 0.992 µM)
- MIC [27]: 0.03 µg/mL (≈ 0.0236 µM)
- MIC [28]: 1.6 µg/mL (≈ 1.26 µM)
- IC50 [29]: 0.11235 µg/mL (≈ 0.0884 µM)
- Ki [29]: 0.51 µg/mL (≈ 0.401 µM)
- IC50 [30]: 0.0102 µg/mL (≈ 0.00803 µM)
- Ki [30]: 0.0235 µg/mL (≈ 0.0185 µM)
- IC50 [31]: 0.9431 µg/mL (≈ 0.742 µM)
- Ki [31]: 2.59 µg/mL (≈ 2.04 µM)
